Reference: ChEMBL document CHEMBL4028909, “Discovery of an Orally Bioavailable Benzofuran Analogue That Serves as a β-Amyloid Aggregation Inhibitor for the Potential Treatment of Alzheimer's Disease” (J Med Chem, 2018)
Calls of active or inactive are those of the source. The rule behind the calls is not given here.

Columns and labels:
[1] = molecular target: Amyloid-beta precursor protein (Homo sapiens) (UniProt P05067); experiment: Inhibition of HFIP-pretreated amyloid beta (1 to 42) (unknown origin) aggregation after 1 hr by transmission electron microscopic method
[2] = molecular target: Amyloid-beta precursor protein (Homo sapiens) (UniProt P05067); experiment: Induction of HFIP-pretreated amyloid beta (1 to 42) (unknown origin) disaggregation at 3.1 to 50 uM after 1 hr by Thioflavin-T fluorescence assay relative to control
Canis familiaris = experiment: Volume of distribution at steady state in po dosed dog; assay type: ADME, organism-based, Canis lupus familiaris; details: in vivo
[3] = Terminal half life in mouse at 3 mg/kg, iv; assay type: ADME, organism-based; details: in vivo, read-out: beta t1/2 (converted)
Procedure, shortened: (§1)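 Mouse pharmacokinetics: single i.v. dose of 3 mg/kg, or oral doses of 3, 10 and 30 mg/kg. Plasma concentration–time curves gave T1/2 (terminal, hr), Tmax (hr), Cmax, AUC and bioavailability (%).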

[4] = Cmax in mouse at 3 mg/kg, po; assay type: ADME, organism-based; parameters: dose 3 mg/kg, route oral; details: in vivo
Procedure, shortened: (§2)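 Mice received a single dose of 3 mg/kg i.v. or 3, 10 or 30 mg/kg orally. Plasma concentration-time profiles were analysed for AUC from zero to infinity and to the last measured time (hr*ng/mL), Cmax (ng/mL, C0 after i.v.), Tmax and terminal half-life (hr), and oral bioavailability (%).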

[5] = molecular target: Amyloid-beta precursor protein (Homo sapiens) (UniProt P05067); experiment: Induction of HFIP-pretreated amyloid beta (1 to 42) (unknown origin) disaggregation after 48 hrs by silver staining-based SDS-PAGE analysis
Procedure, shortened: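 Aβ aggregates were incubated with compound for 48 h, with congo red as positive control. Size distribution (monomer, dimer, trimer, high-molecular-weight species) was analysed by SDS-PAGE with silver staining at the start and at the end of incubation.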

Cytochrome P450 1A2 = molecular target: T1, Cytochrome P450 1A2 (Homo sapiens, UniProt P05177); experiment: Inhibition of CYP1A2 in human liver microsomes preincubated for 5 mins followed by addition of NADPH generating system measured after 20 mins by LC-MS/MS analysis; assay type: ADME
T1 sequence (P05177 whole entry): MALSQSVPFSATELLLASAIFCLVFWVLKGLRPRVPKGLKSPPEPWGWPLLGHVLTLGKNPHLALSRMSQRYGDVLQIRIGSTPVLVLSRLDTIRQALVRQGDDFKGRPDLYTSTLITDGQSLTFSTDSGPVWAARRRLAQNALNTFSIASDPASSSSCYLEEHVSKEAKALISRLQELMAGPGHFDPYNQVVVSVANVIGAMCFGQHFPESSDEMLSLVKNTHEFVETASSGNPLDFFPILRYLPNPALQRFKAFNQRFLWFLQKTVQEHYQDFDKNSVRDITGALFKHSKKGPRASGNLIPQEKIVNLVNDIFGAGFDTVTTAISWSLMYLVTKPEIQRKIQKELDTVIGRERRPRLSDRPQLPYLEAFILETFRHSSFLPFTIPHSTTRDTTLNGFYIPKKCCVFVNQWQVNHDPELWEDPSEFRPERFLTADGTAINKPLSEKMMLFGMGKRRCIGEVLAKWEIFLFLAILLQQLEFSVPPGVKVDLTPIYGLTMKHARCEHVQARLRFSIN
Procedure, shortened: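 Inhibition of each CYP isozyme (1A2, 2A6, 2C8, 2C9, 2C19, 2D6, 3A4) was measured in human liver microsomes. IC50 values were reported in μM.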

[6] = Half-life in po dosed rat; details: in vivo
[7] = Oral bioavailability in dog; assay type: ADME, organism-based, Canis lupus familiaris; details: in vivo
Mus musculus [8] = experiment: Antiamyloidogenic activity in po dosed double APP/PS1 transgenic Alzheimer's disease mouse model assessed as decrease in amyloid beta (1 to 42) levels in brain administered as qd for 8 weeks by sandwich ELISA; assay type: functional, organism-based
Procedure, shortened: (§3)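 APP/PS1 mice, 29 weeks old, were dosed orally once daily for eight weeks at 30 or 100 mg/kg, with a vehicle group. Brain tissue was homogenized and amyloid fibrils were solubilized to monomers. Aβ1-40 and Aβ1-42 were then quantified by immunoassay with antibodies specific to monomeric Aβ.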

[9] = Tmax in mouse at 10 mg/kg, po; assay type: ADME, organism-based; details: in vivo; procedure, shortened: as §1
[10] = AUClast in mouse at 30 mg/kg, po; assay type: ADME, organism-based; parameters: dose 30 mg/kg, time 0 - last, route oral; details: in vivo; procedure, shortened: as §2
[11] = Half-life in po dosed dog; details: in vivo
HT-22 = experiment: Neuroprotective activity against amyloid beta-induced toxicity in mouse HT22 cells assessed as increase in cell viability preincubated for 1 hr followed by amyloid beta challenge measured after 18 hrs by MTT assay; assay type: functional, cell-based
Procedure, shortened: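 Mouse hippocampal HT22 cells were treated with compound at several concentrations and then exposed to preformed Aβ aggregates made from 25 μM monomeric Aβ. Viability was read by MTT and scaled between untreated cells and Aβ-only cells. Mean±SD of three independent experiments; one-way ANOVA with Dunnett test.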

[12] = Oral bioavailability in monkey; assay type: ADME, organism-based, Macaca mulatta; details: rhesus monkey, in vivo
Mus musculus [13] = experiment: Reversal of cognitive deficit in amyloid beta (1 to 42)-treated Alzheimer's disease ICR mouse model assessed as increase in spatial memory function by measuring spontaneous alternation at 10 mg/kg, po administered for 3 consecutive days by Y maze test relative to control; assay type: functional
Procedure, shortened: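 Acute AD model: preformed Aβ aggregates injected directly into the brains of normal mice to induce acute neurotoxicity. Compound given orally for three consecutive days, then the Y-maze was run. Read-out is percentage of spontaneous alternation, compared against normal and vehicle-treated mice.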

Rhesus monkey = experiment: Volume of distribution at steady state in po dosed monkey; assay type: ADME, organism-based, Macaca mulatta; details: in vivo
Mus musculus [14] = experiment: Reversal of cognitive deficit in amyloid beta (1 to 42)-treated Alzheimer's disease ICR mouse model assessed as increase in step-through latency time administered orally for 3 consecutive days by passive avoidance test; assay type: functional
Procedure, shortened: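 Acute AD model: preformed Aβ aggregates injected into the brains of normal mice. Compound given orally for three consecutive days, then step-through passive avoidance was tested by a standard protocol. Read-out is step-through latency (sec), compared against control and vehicle groups.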

Mus musculus [15] = experiment: Reversal of cognitive deficit in double APP/PS1 transgenic Alzheimer's disease mouse model assessed as increase in spatial memory function by measuring spontaneous alternation at 30 mg/kg, po qd administered for 8 weeks by Y maze test (reference value: 52.64 +/- 4.15%); assay type: functional
Procedure, shortened: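 APP/PS1 double transgenic mice, 29 weeks old, dosed orally once daily at 30 or 100 mg/kg for eight weeks. Y-maze spontaneous alternation (%) was then measured against vehicle-treated mice, and mice were watched for apparent toxicity.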

[16] = Oral bioavailability in mouse at 30 mg/kg; assay type: ADME, organism-based; details: in vivo; procedure, shortened: as §2
[17] = Cmax in po dosed rat; assay type: ADME, organism-based; parameters: route oral; details: in vivo
[18] = AUC in po dosed dog; assay type: ADME, organism-based, Canis lupus familiaris; details: in vivo
[19] = molecular target: Amyloid-beta precursor protein (Homo sapiens) (UniProt P05067); experiment: Induction of HFIP-pretreated amyloid beta (1 to 42) (unknown origin) disaggregation after 1 hr by transmission electron microscopic method
Mus musculus [20] = experiment: Antiamyloidogenic activity in double APP/PS1 transgenic Alzheimer's disease mouse model assessed as amyloid beta (1 to 42) levels in brain at 100 mg/kg, po qd administered for 8 weeks by sandwich ELISA relative to control; assay type: functional; procedure, shortened: as §3
[21] = Oral bioavailability in mouse at 3 mg/kg; assay type: ADME, organism-based; details: in vivo; procedure, shortened: as §2
[22] = AUC in po dosed rat; assay type: ADME, organism-based; details: in vivo
Mus musculus [23] = experiment: Antiamyloidogenic activity in po dosed double APP/PS1 transgenic Alzheimer's disease mouse model assessed as decrease in amyloid beta (1 to 40) levels in brain administered as qd for 8 weeks by sandwich ELISA; assay type: functional, organism-based; procedure, shortened: as §3

Amyloid-beta precursor protein (Homo sapiens), sequence (P05067 whole entry): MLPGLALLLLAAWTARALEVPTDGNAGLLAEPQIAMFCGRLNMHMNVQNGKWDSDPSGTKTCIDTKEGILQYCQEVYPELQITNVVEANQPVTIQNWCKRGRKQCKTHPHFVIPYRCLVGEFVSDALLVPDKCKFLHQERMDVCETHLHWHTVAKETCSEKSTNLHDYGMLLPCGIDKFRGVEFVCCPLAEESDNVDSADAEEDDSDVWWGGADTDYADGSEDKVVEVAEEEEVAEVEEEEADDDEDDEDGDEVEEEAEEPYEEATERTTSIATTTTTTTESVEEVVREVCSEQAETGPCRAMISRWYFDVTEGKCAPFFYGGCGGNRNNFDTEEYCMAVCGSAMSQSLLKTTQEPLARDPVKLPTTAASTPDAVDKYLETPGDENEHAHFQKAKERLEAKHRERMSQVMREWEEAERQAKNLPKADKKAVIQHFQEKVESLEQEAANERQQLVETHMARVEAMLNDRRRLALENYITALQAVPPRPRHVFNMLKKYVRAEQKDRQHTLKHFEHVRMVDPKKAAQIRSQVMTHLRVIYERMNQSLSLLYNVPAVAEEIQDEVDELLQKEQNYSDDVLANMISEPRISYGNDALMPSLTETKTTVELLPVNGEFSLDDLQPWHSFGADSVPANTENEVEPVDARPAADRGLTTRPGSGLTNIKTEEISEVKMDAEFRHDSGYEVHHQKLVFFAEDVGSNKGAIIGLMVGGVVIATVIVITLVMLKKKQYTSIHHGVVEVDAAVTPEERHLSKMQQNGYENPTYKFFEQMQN

inhibition [1]: Active | Activity [2]: 40% | Vdss (Canis familiaris): 2.7 L/kg | half-life [3]: 1.4 h | Cmax [4]: 102 ng/mL | Activity [5]: Active | IC50 (Cytochrome P450 1A2): > 50 µM | t1/2 [6]: 3.8 h | bioavailability [7]: 25% | Tmax [9]: 0.7 h | AUC(0-t) [10]: 10400 ng·h/mL | t1/2 [11]: 1.4 h | bioavailability [12]: 70% | Vdss (Rhesus monkey): 3.8 L/kg | bioavailability [16]: 79.1% | Cmax [17]: 421 ng/mL | AUC [18]: 4190 ng·h/mL | Activity [19]: Active | bioavailability [21]: 21.4% | AUC [22]: 4200 ng·h/mL
Structure (SMILES): COCCCc1ccc2oc(-c3ccc(OC)c(OC)c3)cc2c1
Activity (Mus musculus [8]): Dose-dependent effect | Activity (HT-22): Dose-dependent effect | Activity (Mus musculus [13]): 73.07% | Activity (Mus musculus [14]): Dose-dependent effect | ED50 (Mus musculus [14]; po): 0.19 mg/kg | Activity (Mus musculus [15]): 63.73% | Activity (Mus musculus [20]): 70% | Activity (Mus musculus [23]): Dose-dependent effect
